Laboratory results taken from ChEMBL document CHEMBL1139082, “A potent and orally active HIV-1 integrase inhibitor” (Bioorg Med Chem Lett, 2007).
Converted amounts (≈) assume the structure as drawn. The source made the active and inactive calls. The rule behind the calls is not given here.

Assays:
[1] = Half life in rhesus monkey at 1 mg/kg, iv; format: ADME, organism-based, Macaca mulatta; set-up: dose 1 mg/kg, route intravenous; conditions: in vivo
Outline: (§1)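 Dog and rhesus monkeys were given sodium salt intravenously at 1 mg/kg, dissolved in DMSO. Half-life (h) and clearance (mL/min/kg) were derived from plasma concentrations after iv dosing.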

[2] = Half life in dog at 1 mg/kg, iv; format: ADME, organism-based, Canis lupus familiaris; set-up: dose 1 mg/kg, route intravenous; conditions: in vivo; outline: as §1
[3] = system: Human immunodeficiency virus 1; experiment: Antiviral activity against HIV1 with integrase V151l mutant; format: functional, organism-based
Outline: (§2)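 HIV-1 carrying site-directed integrase mutations (mutations first seen in serial cell-culture passage under integrase inhibitors) tested in cell culture. Activity is expressed as fold loss in efficacy relative to wild-type virus.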

[4] = Clearance in dog at 1 mg/kg, iv; format: ADME, organism-based, Canis lupus familiaris; set-up: dose 1 mg/kg, route intravenous; conditions: in vivo; outline: as §1
[5] = system: Human immunodeficiency virus 1; experiment: Antiviral activity against HIV1 3B in MT4 cells assessed as decrease in HIV1 p24 core antigen in presence of normal human serum; format: functional; conditions: Human immunodeficiency virus 1, 3B
Outline: (§3)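 MT-4 human T-lymphoid cells infected with HIV-1 IIIb, cultured with increasing inhibitor concentrations; readout is the decrease in p24 core antigen. IC95 is the concentration giving 95% inhibition of viral growth versus control. Line 1 used 10% fetal bovine serum; line 2 used 50% normal human serum. n ≥ 2; lower limit ~7 nM; SD ~2-fold.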

[6] = system: Human immunodeficiency virus 1; experiment: Antiviral activity against HIV1 with integrase N155S mutant; format: functional, organism-based; outline: as §2
[7] = Partition coefficient, log P at pH 7.4; format: physicochemical; conditions: octanol/water
Outline: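 Octanol/buffer partition measured by HPLC at each compound's maximum absorbance. Log P = log[(octanol area × octanol dilution)/(buffer area × buffer dilution)].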

[8] = system: Human immunodeficiency virus 1; experiment: Antiviral activity against HIV1 with integrase T66l/S153Y mutant; format: functional, organism-based; outline: as §2
[9] = system: Human immunodeficiency virus 1; experiment: Antiviral activity against HIV1 with integrase F121Y mutant; format: functional, organism-based; outline: as §2
[10] = Solubility at pH 7.4 by equilibrium solubility assay; format: physicochemical; conditions: buffer
Outline: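 Crystalline drug was suspended in 10 mM sodium phosphate, pH 7.4, and equilibrated at room temperature for 5 days. Aliquots were centrifuged 15,000 rpm for 15 min. Solution concentration was measured by HPLC at days 2 and 5 and taken as solubility.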

[11] = Oral bioavailability in rat at 10 mg/kg; format: ADME, organism-based; conditions: in vivo
Outline: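 Sodium salt was ground and given orally to rats at 10 mg/kg as a 1% aqueous methylcellulose solution/suspension. Percent bioavailability was taken after oral administration.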

[12] = system: Human immunodeficiency virus 1; experiment: Antiviral activity against HIV1 3B in MT4 cells assessed as decrease in HIV1 p24 core antigen in presence of FBS; format: functional; conditions: Human immunodeficiency virus 1, 3B; outline: as §3
[13] = Half life in rat at 2 mg/kg, iv; format: ADME, organism-based; set-up: dose 2 mg/kg, route intravenous; conditions: in vivo
Outline: (§4)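 Rats received the sodium salt intravenously at 2 mg/kg, dissolved in DMSO. Half-life (h) and clearance (mL/min/kg) were derived after iv administration.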

[14] = Clearance in rhesus monkey at 1 mg/kg, iv; format: ADME, organism-based, Macaca mulatta; set-up: dose 1 mg/kg, route intravenous; conditions: in vivo; outline: as §1
[15] = system: Human immunodeficiency virus 1; experiment: Antiviral activity against HIV1 with integrase T66l/M154l mutant; format: functional, organism-based; outline: as §2
[16] = system: Human immunodeficiency virus 1; experiment: Antiviral activity against HIV1 with integrase […] mutant; format: functional, organism-based; outline: as §2
[17] = Oral bioavailability in rhesus monkey at 1 mg/kg; format: ADME, organism-based, Macaca mulatta; conditions: in vivo
Outline: (§5)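 Sodium salt was ground and given orally at 1 mg/kg to dogs and rhesus monkeys as a 0.5% aqueous methylcellulose suspension. Percent bioavailability was taken after oral administration.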

[18] = Oral bioavailability in dog at 1 mg/kg; format: ADME, organism-based, Canis lupus familiaris; conditions: in vivo; outline: as §5
[19] = Clearance in rat at 2 mg/kg, iv; format: ADME, organism-based; set-up: dose 2 mg/kg, route intravenous; conditions: in vivo; outline: as §4
[20] = system: Human immunodeficiency virus 1; experiment: Antiviral activity against HIV1 with integrase T125K mutant; format: functional, organism-based; outline: as §2
[21] = system: Plasma; experiment: Fraction unbound in human plasma after 30 mins by ultracentrifugation method; format: ADME, cell-free; conditions: 0.5 h
Outline: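 14C-labelled compound was spiked into human plasma (pH 7.4) at final 1, 5 and 20 µM and incubated 30 min at 37 °C. Ultracentrifugation at 180,000g, 37 °C, overnight (~18 h). Supernatant aliquots were counted by liquid scintillation with quench correction; fu (%) = dpm in protein-free fraction / dpm in original plasma × 100.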

[22] = organism: Homo sapiens; experiment: Protein binding in human plasma by ultrafiltration method; conditions: read-out: PB (converted)
[23] = target: Human immunodeficiency virus type 1 integrase (Human immunodeficiency virus 1, UniProt Q7ZJM1); experiment: Inhibition of HIV1 recombinant integrase catalyzed strand transfer activity
Sequence of Human immunodeficiency virus type 1 integrase (Q7ZJM1 whole entry): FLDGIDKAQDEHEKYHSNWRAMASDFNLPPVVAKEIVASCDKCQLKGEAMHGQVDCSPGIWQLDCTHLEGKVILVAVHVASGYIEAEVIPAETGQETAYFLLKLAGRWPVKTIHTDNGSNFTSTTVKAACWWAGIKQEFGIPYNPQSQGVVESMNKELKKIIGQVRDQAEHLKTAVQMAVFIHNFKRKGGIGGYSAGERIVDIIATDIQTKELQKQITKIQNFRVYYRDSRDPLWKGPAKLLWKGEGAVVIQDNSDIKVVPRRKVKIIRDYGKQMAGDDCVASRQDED

| SMILES | logD [7] | fraction unbound [22] | IC50 [23] [nM] | IC95 [5] [nM] | IC95 [12] [nM] | further results |
| --- | --- | --- | --- | --- | --- | --- |
| O=C(NCc1ccc(F)cc1)c1nc(N2CCCCS2(=O)=O)c2cccnc2c1O | 2.1 | – | – | 102 | 15 | half-life [1]: 0.7 h; half-life [2]: 2.9 h; Activity [3]: Active; clearance [4]: 2 mL/min/kg; Activity [6]: Active; Activity [8]: Active; Activity [9]: Active; Solubility [10]: 0.21 µg/mL (≈ 0.488 µM); bioavailability [11]: 41%; half-life [13]: 1.2 h; clearance [14]: 6.6 mL/min/kg; Activity [15]: Active; Activity [16]: Active; bioavailability [17]: 51%; bioavailability [18]: 24%; clearance [19]: 2.8 mL/min/kg; Activity [20]: Active |
| CNC(=O)c1cc(F)ccc1CN[14C](=O)c1nc(N2CCCCS2(=O)=O)c2cccnc2c1O | – | – | – | – | – | Activity [21]: 15% |
| O=[14C](NCc1ccc(F)cc1)c1nc(N2CCCCS2(=O)=O)c2cccnc2c1O | – | – | – | – | – | Activity [21]: 1.5% |
| CNC(=O)c1cc(F)ccc1CNC(=O)c1nc(N2CCCCS2(=O)=O)c2cccnc2c1O | 1.6 | 0.08 | 10 | 16 | 7 | half-life [1]: 1.4 h; half-life [2]: 1.8 h; Activity [3]: Active; clearance [4]: 2.8 mL/min/kg; Activity [6]: Active; Activity [8]: Active; Activity [9]: Active; solubility thermodynamic [10]: 2.3 µg/mL (≈ 4.72 µM); bioavailability [11]: 45%; half-life [13]: 1.2 h; clearance [14]: 18.3 mL/min/kg; Activity [15]: Active; Activity [16]: Active; bioavailability [17]: 23%; bioavailability [18]: 65%; clearance [19]: 8.6 mL/min/kg; Activity [20]: Active |
| CNC(=O)c1cc(F)ccc1CNC(=O)c1ncc2cccnc2c1O | 1.4 | 0.02 | 51 | 1040 | – | – |
| O=C(NCc1ccc(F)cc1)c1ncc2cccnc2c1O | 2.4 | 0.01 | – | 5000 | – | – |
| O=C(NCc1ccccc1)c1nc(N2CCCCS2(=O)=O)c2cccnc2c1O | 1.9 | – | 10 | 1000 | 125 | – |

More lines, main results first:

| logD [7] | fraction unbound [22] | IC50 [23] [nM] | SMILES | IC95 [5] [nM] | IC95 [12] [nM] | further results |
| --- | --- | --- | --- | --- | --- | --- |
| 1 | 0.08 | 7 | CNC(=O)Cc1ccccc1CNC(=O)c1nc(N2CCCCS2(=O)=O)c2cccnc2c1O | 438 | 109 | – |
| 1.9 | 0.01 | 45 | CNS(=O)(=O)c1cc(F)ccc1CNC(=O)c1nc(N2CCCCS2(=O)=O)c2cccnc2c1O | 125 | < 8 | – |
| 1 | 0.1 | 110 | CN(C)C(=O)c1cc(F)ccc1CNC(=O)c1nc(N2CCCCS2(=O)=O)c2cccnc2c1O | 63 | 23 | – |
| 1 | 0.06 | 14 | CN(C)C(=O)Cc1ccccc1CNC(=O)c1nc(N2CCCCS2(=O)=O)c2cccnc2c1O | 1000 | 167 | – |
| 1.9 | 0.03 | 30 | CN(C)S(=O)(=O)c1cc(F)ccc1CNC(=O)c1nc(N2CCCCS2(=O)=O)c2cccnc2c1O | 94 | 16 | – |
